Measured values reported in ChEMBL document CHEMBL3739318, “Orally Bioavailable Metal Chelators and Radical Scavengers: Multifunctional Antioxidants for the Coadjutant Treatment of Neurodegenerative Diseases” (J Med Chem, 2015).
Calls of active or inactive are those of the source. The calls are words filed in the database; no cut-off is given here.

What was measured:
ARPE-19 [1] = assay: Neuroprotective activity against Fenton reagent-induced ROS generation-stimulated cytotoxicity in human ARPE19 cells assessed as cell viability at 1 mM after 2 hrs by MTS assay; type: functional, cell-based
Method in brief: (§1)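 Cells in 96-well format exposed 2 h to Fenton reagent (1 mM H2O2 + 1 mM Fe2+) with or without 1 mM compound in 0.16% DMSO. Viability by MTS assay, normalized to untreated cells without Fenton reagent (100%). Mean ± SEM, n = 4. ANOVA.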

SH-SY5Y [2] = assay: Cytotoxicity against human SH-SY5Y cells assessed as reduction in cell viability at 1 mM after 2 hrs by MTS assay; type: cell-based; conditions: 1000 µM
Method in brief: (§2)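 ARPE-19 grown in DMEM + 4% FBS and SH-SY5Y in EMEM/F12 + 10% FBS, at 37 °C, 5% CO2. Plated at 1 × 10^4 cells/well. Exposed 2 h to 1 mM compound (0.16% DMSO) without oxidant. Viability by MTS. Mean ± SEM, n = 4, ANOVA versus blank control.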

SH-SY5Y [3] = assay: Neuroprotective activity against Fenton reagent-induced ROS generation in human SH-SY5Y cells assessed as increase in GSH level at 1 mM after 2 hrs by DTNB method; type: functional, cell-based
Method in brief: (§3)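 Cells grown in 60 or 150 mm dishes and exposed 2 h to Fenton reagent (1 mM H2O2 + 1 mM Fe2+) with or without 1 mM compound in 0.16% DMSO. Intracellular glutathione then measured. Mean ± SEM, n = 6. ANOVA.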

SH-SY5Y [4] = assay: Neuroprotective activity against Fenton reagent-induced ROS generation-stimulated cytotoxicity in human SH-SY5Y cells assessed as cell viability at 1 mM after 2 hrs by MTS assay; type: functional, cell-based; method in brief: as §1
ARPE-19 [5] = assay: Neuroprotective activity against Fenton reagent-induced hydroxy radical-stimulated cytotoxicity in human ARPE19 cells assessed as cell survival at 1 to 1000 uM preincubated for 1 hr followed by Fenton reagent challenge for 2 hrs by fluorescence-based LIVE/DEAD viability/cytotoxicity assay; type: functional
Method in brief: (§4)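 After a PBS wash, cells preincubated 1 h at 37 °C in serum-free medium with 1–1000 μM compound. Fenton reagent (Fe2+/H2O2, 100 μM final) then added for 2 h. Stained 15 min at 37 °C with calcein AM 8 μM and EthD-1 16 μM. Fluorescence read at 494/517 and 528/617 nm. % live cells calculated from blank-corrected single-dye controls; dead-cell control 70% ethanol. Mean ± SEM, n = 6.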

[6] = Cytotoxicity against human ARPE19 cells assessed as reduction in cell viability at 1 mM after 2 hrs by MTS assay; type: cell-based; conditions: arpe-19, 2 h, 1000 µM; method in brief: as §2
SH-SY5Y [7] = assay: Neuroprotective activity against Fenton reagent-induced hydroxy radical-stimulated cytotoxicity in human SH-SY5Y cells assessed as cell survival at 1 to 1000 uM preincubated for 1 hr followed by Fenton reagent challenge for 2 hrs by fluorescence-based LIVE/DEAD viability/cytotoxicity assay; type: functional; method in brief: as §4
ARPE-19 [8] = assay: Neuroprotective activity against Fenton reagent-induced ROS generation in human ARPE19 cells assessed as increase in GSH level at 1 mM after 2 hrs by DTNB method; type: functional, cell-based; method in brief: as §3
[9] = Metal chelating activity assessed as stoichiometric ratio of compound to Mg2+ ion at 0.1 to 0.5 mM of compound and metal ion mixture after 45 mins by spectrophotometric analysis; type: physicochemical; conditions: 0.75 h, 500 µM
Method in brief: (§5)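 Job continuous-variation method at 23 °C. Compound dissolved in acetonitrile, then diluted to 0.1 mM stock in 1 mM acetate pH 6.5. Compound + ion at constant total 0.1–0.5 mM with varied mole fraction. After 45 min equilibration, UV absorbance scanned 210–310 nm. Stoichiometry taken from the intersection of lines. Mean ± SD, n = 3.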

[10] = Metal chelating activity assessed as stoichiometric ratio of compound to Ca2+ ion at 0.1 to 0.5 mM of compound and metal ion mixture after 45 mins by spectrophotometric analysis; type: physicochemical; conditions: 0.75 h, 500 µM; method in brief: as §5
[11] = Metal chelating activity assessed as stoichiometric ratio of compound to Cu+ ion at 0.1 to 0.5 mM of compound and metal ion mixture after 45 mins by spectrophotometric analysis; type: physicochemical; conditions: 0.75 h, 500 µM; method in brief: as §5
[12] = Metal chelating activity assessed as stoichiometric ratio of compound to Fe2+ ion at 0.1 to 0.5 mM of compound and metal ion mixture after 45 mins by spectrophotometric analysis; type: physicochemical; conditions: 0.75 h, 500 µM; method in brief: as §5
[13] = Metal chelating activity assessed as stoichiometric ratio of compound to Mn2+ ion at 0.1 to 0.5 mM of compound and metal ion mixture after 45 mins by spectrophotometric analysis; type: physicochemical; conditions: 0.75 h, 500 µM; method in brief: as §5
[14] = Metal chelating activity assessed as stoichiometric ratio of compound to Fe3+ ion at 0.1 to 0.5 mM of compound and metal ion mixture after 45 mins by spectrophotometric analysis; type: physicochemical; conditions: 0.75 h, 500 µM; method in brief: as §5
[15] = Metal chelating activity assessed as stoichiometric ratio of compound to Zn2+ ion at 0.1 to 0.5 mM of compound and metal ion mixture after 45 mins by spectrophotometric analysis; type: physicochemical; conditions: 0.75 h, 500 µM; method in brief: as §5
[16] = Metal chelating activity assessed as stoichiometric ratio of compound to Cu2+ ion at 0.1 to 0.5 mM of compound and metal ion mixture after 45 mins by spectrophotometric analysis; type: physicochemical; conditions: 0.75 h, 500 µM; method in brief: as §5

Row | Ratio [9] | Ratio [10] | Ratio [11] | Ratio [12] | Ratio [13] | Ratio [14] | Ratio [15] | Ratio [16] | Compound | Activity (ARPE-19 [1]) | Activity (SH-SY5Y [2]) | Activity (SH-SY5Y [3]) | Activity (SH-SY5Y [4]) | Activity (ARPE-19 [5]) | Activity [6] | Activity (SH-SY5Y [7]) | Activity (ARPE-19 [8])
1 |  |  |  |  |  |  |  |  | COc1cc(OC)nc(N2CCCC2)n1 | inactive | Non-toxic | Active | inactive | inactive | Non-toxic | inactive | Active
2 |  |  |  |  |  |  |  |  | Oc1cnc(N2CCCCC2)nc1 | Active | Non-toxic | Active | Active |  | Non-toxic |  | Active
3 |  |  |  |  |  |  |  |  | c1cnc(N2CCCC2)nc1 | inactive | Non-toxic | Active | inactive | inactive | Non-toxic | inactive | Active
4 |  |  |  |  |  |  |  |  | COc1nc(N2CCCCC2)nc(OC)c1O | Active | Non-toxic | Active | Active |  | Non-toxic |  | Active
5 | 0 | 0 | 2.01 | 2.06 | 1.98 | 2.01 | 1.87 | 2.28 | O=C1CCC(=O)N1c1ncccn1 | Active | Non-toxic | Active | Active |  | Non-toxic |  | Active
6 | 0 | 0 | 1.9 | 1.96 | 1.95 | 2.08 | 2.06 | 1.96 | COc1cc(OC)nc(N2C(=O)CCCC2=O)n1 | Active | Non-toxic | Active | Active |  | Non-toxic |  | Active
7 | 0 | 0 | 1.9 | 2.13 | 1.83 | 1.8 | 2.17 | 2.01 | O=C1CCCC(=O)N1c1ncccn1 | Active | Non-toxic | Active | Active |  | Non-toxic |  | Active
8 | 0 | 0 | 1.92 | 2.02 | 2.04 | 2.05 | 2.07 | 2.01 | COc1cc(OC)nc(N2C(=O)CCC2=O)n1 | Active | Non-toxic | Active | Active |  | Non-toxic |  | Active
9 |  |  |  |  |  |  |  |  | c1cnc(N2CCCCC2)nc1 | inactive | Non-toxic | Active | inactive |  | Non-toxic |  | Active
10 |  |  |  |  |  |  |  |  | COc1cc(OC)nc(N2CCCCC2)n1 | inactive | Non-toxic | Active | inactive |  | Non-toxic |  | Active
11 |  |  |  |  |  |  |  |  | COc1nc(N2CCCC2)nc(OC)c1O | Active | Non-toxic | Active | Active |  | Non-toxic |  | Active
12 |  |  |  |  |  |  |  |  | Oc1cnc(N2CCCC2)nc1 | Active | Non-toxic | Active | Active |  | Non-toxic |  | Active
